Assay results as given in ChEMBL document CHEMBL2062518, “Total synthesis and biological evaluation of transvalencin Z” (J Nat Prod, 2012).

Assays:
[1] = tested on: Mycolicibacterium smegmatis; assay: Antimicrobial activity against Mycobacterium smegmatis ATCC 607 after 24 to 48 hrs; format: functional
In short: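 M. smegmatis streaked from glycerol stock onto nutrient agar (1.5%), then grown at 37 °C in nutrient broth with Tyloxapol added to prevent clumping, to OD600 1.0. Diluted to OD600 0.003 and exposed to compound dilutions from DMSO stocks. Absorbance at 600 nm read at 24 and 48 h, 690 nm background subtracted, normalized to DMSO controls; MIC99.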

[2] = tested on: Mycolicibacterium smegmatis; assay: Antimicrobial activity against Mycobacterium smegmatis MC24517 after 24 to 48 hrs; format: functional
In short: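 Grown from glycerol stock on nutrient agar (1.5%) at 37 °C for 24 h, with Tyloxapol added to prevent clumping. Colonies were grown in nutrient broth to OD600 1.0, diluted to OD600 0.003 and incubated with compound dilutions (1% DMSO stocks). OD600 was read at 24 and 48 h, corrected for 690 nm background and standardised to DMSO controls.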

[3] = tested on: Mycobacterium tuberculosis; assay: Antimicrobial activity against Mycobacterium tuberculosis H37Rv after 24 to 48 hrs; format: functional
[4] = tested on: Escherichia coli; assay: Antimicrobial activity against Escherichia coli ATCC 25922 after 24 to 48 hrs; format: functional
In short: (§1)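 Broth microdilution at 37 °C. Glycerol stocks streaked on 1.5% agar for 24 h. Single colonies grown in broth to OD600 1.0: trypticase soy for E. coli, P. aeruginosa and S. aureus; nutrient broth for A. baumannii and K. pneumoniae; brain heart infusion for E. faecalis. Diluted to OD600 0.003 with compound dilutions from DMSO stocks. OD600 read at 24 and 48 h, 690 nm background subtracted, normalized to DMSO control; MIC99.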

[5] = tested on: Acinetobacter baumannii; assay: Antimicrobial activity against Acinetobacter baumannii ATCC 19606 after 24 to 48 hrs; format: functional; conditions: ATCC 19606 = CIP 70.34 = JCM 6841; in short: as §1
[6] = tested on: Klebsiella pneumoniae; assay: Antimicrobial activity against Klebsiella pneumoniae ATCC 13883 after 24 to 48 hrs; format: functional; in short: as §1
[7] = tested on: Pseudomonas aeruginosa; assay: Antimicrobial activity against Pseudomonas aeruginosa ATCC 27853 after 24 to 48 hrs; format: functional; in short: as §1
[8] = tested on: Bacillus subtilis; assay: Antimicrobial activity against Bacillus subtilis ATCC 6633 after 24 to 48 hrs; format: functional
[9] = tested on: Enterococcus faecalis; assay: Antimicrobial activity against Enterococcus faecalis ATCC 51299 after 24 to 48 hrs; format: functional; in short: as §1
[10] = tested on: Staphylococcus aureus; assay: Antimicrobial activity against methicillin-susceptible Staphylococcus aureus clinical isolate IDRL 8545 after 24 to 48 hrs; format: functional; in short: as §1
[11] = tested on: Staphylococcus aureus; assay: Antimicrobial activity against methicillin-resistant Staphylococcus aureus ATCC 43300 after 24 to 48 hrs; format: functional
In short: (§2)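 Streaked from glycerol stock onto trypticase soy agar, 37 °C, 24 h. Single colonies were grown in trypticase soy broth to OD600 1.0 and diluted to OD600 0.003. Cells were incubated with compound at varying concentrations (1% DMSO stocks). Absorbance was read at 600 nm at 24 and 48 h, minus 690 nm background and relative to DMSO controls.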

[12] = tested on: Staphylococcus aureus; assay: Antimicrobial activity against methicillin-resistant Staphylococcus aureus clinical isolate IDRL 6169 after 24 to 48 hrs; format: functional; in short: as §2
[13] = tested on: Candida albicans; assay: Antifungal activity against Candida albicans ATCC 10231 after 24 to 48 hrs; format: functional
In short: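 C. albicans streaked from glycerol stock onto YM agar and grown at 30 °C for 24 h. A single colony was grown in YM broth to OD600 1.0, diluted to OD600 0.003 and incubated with compound dilutions from DMSO stocks. Read at 600 nm at 24 and 48 h, 690 nm background subtracted, normalized to DMSO controls; MIC99.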

[14] = Cytotoxicity against african green monkey Vero cells after 72 hrs by MTT assay; format: cell-based; conditions: chlorocebus sabaeus, read-out: MIC50
In short: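 Vero cells (ATCC CCL-81) in MEM with 10% FBS, 1% PennStrep and 1% Glutamax, seeded at 3.0 × 10^4 cells/well and left to adhere overnight. Compound in DMSO added to final 100 to 0.16 μM, in triplicate, for 72 h at 37 °C, 4.5% CO2. MTT 1.0 mg/mL in phenol red-free RPMI for 3 h, formazan dissolved in isopropanol. A570 minus A690 gave % viability vs DMSO control; dose-response curves gave 50% growth-inhibitory concentration.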

O=CNCCCC[C@H](NC(=O)[C@@H]1COC(c2ccccc2O)=N1)C(=O)O
MIC99 [1]: > 100 µM
MIC99 [2]: > 100 µM
MIC99 [3]: > 200 µM
MIC99 [4]: > 100 µM
MIC99 [5]: > 100 µM
MIC99 [6]: > 100 µM
MIC99 [7]: > 100 µM
MIC99 [8]: > 100 µM
MIC99 [9]: > 100 µM
MIC99 [10]: > 100 µM
MIC99 [11]: > 100 µM
MIC99 [12]: > 100 µM
MIC99 [13]: > 100 µM
CC50 at 72 h [14]: 164 µM

O=CNCCCC[C@@H](NC(=O)[C@H]1COC(c2ccccc2O)=N1)C(=O)O
MIC99 [1]: > 100 µM
MIC99 [2]: > 100 µM
MIC99 [3]: > 200 µM
MIC99 [4]: > 100 µM
MIC99 [5]: > 100 µM
MIC99 [6]: > 100 µM
MIC99 [7]: > 100 µM
MIC99 [8]: > 100 µM
MIC99 [9]: > 100 µM
MIC99 [10]: > 100 µM
MIC99 [11]: > 100 µM
MIC99 [12]: > 100 µM
MIC99 [13]: > 100 µM
CC50 at 72 h [14]: > 200 µM

O=CNCCCC[C@H](NC(=O)[C@H]1COC(c2ccccc2O)=N1)C(=O)O
MIC99 [1]: > 100 µM
MIC99 [2]: > 100 µM
MIC99 [3]: > 200 µM
MIC99 [4]: > 100 µM
MIC99 [5]: > 100 µM
MIC99 [6]: > 100 µM
MIC99 [7]: > 100 µM
MIC99 [8]: > 100 µM
MIC99 [9]: > 100 µM
MIC99 [10]: > 100 µM
MIC99 [11]: > 100 µM
MIC99 [12]: > 100 µM
MIC99 [13]: > 100 µM
CC50 at 72 h [14]: > 200 µM

O=CNCCCC[C@@H](NC(=O)[C@@H]1COC(c2ccccc2O)=N1)C(=O)O
MIC99 [1]: > 100 µM
MIC99 [2]: > 100 µM
MIC99 [3]: > 200 µM
MIC99 [4]: > 100 µM
MIC99 [5]: > 100 µM
MIC99 [6]: > 100 µM
MIC99 [7]: > 100 µM
MIC99 [8]: > 100 µM
MIC99 [9]: > 100 µM
MIC99 [10]: > 100 µM
MIC99 [11]: > 100 µM
MIC99 [12]: > 100 µM
MIC99 [13]: > 100 µM
CC50 at 72 h [14]: 154 µM

O=CNCCCCC(NC(=O)C1COC(c2ccccc2O)=N1)C(=O)O (stereo unspecified) [TRANSVALENCIN Z]
MIC99 [1]: 0.125 mg/L
MIC99 [4]: > 64 mg/L
MIC99 [8]: 16 mg/L
MIC99 [11]: 1 mg/L
MIC99 [13]: > 64 mg/L
